Assay results from ChEMBL document CHEMBL2390837, “Synthesis, cytotoxic activity and DNA-interaction studies of novel anthraquinone-thiosemicarbazones with tautomerizable methylene group” (Eur J Med Chem, 2013).
Calls of active or inactive are those of the source. The calls are words filed in the database; no cut-off is given here.

How the values were obtained:
A549 = assay: Cytotoxicity against human A549 cells after 72 hrs by MTT assay; type: functional, cell-based; settings: A549, 72 h
Procedure, shortened: (§1)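 Cells seeded in 96-well plates: HeLa 2000, MDA-MB-361 7000, MDA-MB-453 3000, K562, A549 and MRC-5 5000 per well. Compounds added at 5–100 μM (final), DMSO ≤0.5%, in RPMI-1640 with 10% FBS. Added after 24 h, except K562 at 2 h after seeding. Exposure 72 h, then MTT 4 h at 37 °C, SDS solubilization, A570 read. IC50 is the mean ± SD of three independent experiments.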

HeLa [1] = assay: Cell cycle arrest in human HeLa cells assessed as accumulation at G2/M phase at 2 times IC50 after 24 hrs by propidium iodide staining-based FACS flow cytometric analysis (reference value: 21.66%); type: functional
HeLa [2] = assay: Cell cycle arrest in human HeLa cells assessed as accumulation at subG1 phase at 2 times IC50 after 24 hrs by propidium iodide staining-based FACS flow cytometric analysis (reference value: 9.10%); type: functional
HeLa [3] = assay: Induction of apoptosis in human HeLa cells at IC90 after 24 hrs by propidium iodide staining-based FACS flow cytometric analysis in presence of caspase-8 inhibitor Z-IETD-FMK; type: functional, cell-based
HeLa [4] = assay: Cell cycle arrest in human HeLa cells assessed as accumulation at G1 phase at IC50 after 24 hrs by propidium iodide staining-based FACS flow cytometric analysis (reference value: 51.97%); type: functional
HeLa [5] = assay: Cell cycle arrest in human HeLa cells assessed as accumulation at S phase at 2 times IC50 after 24 hrs by propidium iodide staining-based FACS flow cytometric analysis (reference value: 16.22%); type: functional
DNA [6] = assay: Binding affinity to calf thymus DNA at 20 to 80 uM after 1.5 hrs by UV-vis spectrophotometric analysis; type: nucleic-acid assay; settings: Bos taurus
Procedure, shortened: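 UV–Vis spectra (200–800 nm, 1 cm cells) of compound at 20, 40, 60 or 80 μM, with or without 0.12 mM CT-DNA. CT-DNA was dissolved in 10 mM Tris-HCl pH 7.9. Mixtures were in 40 mM bicarbonate buffer pH 8.4, incubated 1.5 h at 37 °C with occasional vortexing.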

HeLa [7] = assay: Cytotoxicity against human HeLa cells after 72 hrs by MTT assay; type: functional, cell-based; procedure, shortened: as §1
MRC5 = assay: Cytotoxicity against human MRC5 cells after 72 hrs by MTT assay; type: cell-based; settings: MRC5, 72 h; procedure, shortened: as §1
HeLa [8] = assay: Cell cycle arrest in human HeLa cells assessed as accumulation at G2/M phase at IC50 after 24 hrs by propidium iodide staining-based FACS flow cytometric analysis (reference value: 21.66%); type: functional
HeLa [9] = assay: Induction of apoptosis in human HeLa cells at IC90 after 24 hrs by propidium iodide staining-based FACS flow cytometric analysis in presence of caspase-3 inhibitor Z-DEVD-FMK; type: functional, cell-based
MDA-MB-453 = assay: Cytotoxicity against human MDA-MB-453 cells after 72 hrs by MTT assay; type: functional, cell-based; settings: MDA-MB-453, 72 h; procedure, shortened: as §1
[10] = system: Radical scavenging activity; assay: Antioxidant activity assessed as DPPH radical scavenging activity after 30 mins by spectrophotometric analysis; type: functional
Procedure, shortened: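 Test solutions at 8–1000 μM in methanol mixed 1:1 by volume with 200 μM DPPH in methanol, kept 30 min in the dark at room temperature. Absorbance read at 517 nm against blanks without DPPH. Percent scavenging = (A_DPPH − A_sample)/A_DPPH × 100. IC50 (concentration halving DPPH absorbance) read from a plot of % versus concentration. Ascorbic acid and BHT used as standards.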

HeLa [11] = assay: Cell cycle arrest in human HeLa cells assessed as accumulation at S phase at IC50 after 24 hrs by propidium iodide staining-based FACS flow cytometric analysis (reference value: 16.22%); type: functional
Escherichia coli = assay: Induction of Escherichia coli XL1 blue pUC18 DNA cleavage assessed as conversion of supercoiled DNA to relaxed circular DNA at 2 mM after 90 mins by agarose gel electrophoresis
Procedure, shortened: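 Supercoiled pUC18 (262 ng, from E. coli XL1 blue) incubated with 2 mM compound in 20 μL of 40 mM bicarbonate buffer pH 8.4 at 37 °C for 90 min. Reaction stopped with loading buffer. Analyzed on 1% agarose in TAE pH 8.24 at 80 V and stained with ethidium bromide (0.5 µg/mL).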

K562 = assay: Cytotoxicity against human K562 cells after 72 hrs by MTT assay; type: functional, cell-based; settings: K562, 72 h; procedure, shortened: as §1
MDA-MB-361 = assay: Cytotoxicity against human MDA-MB-361 cells after 72 hrs by MTT assay; type: functional, cell-based; settings: MDA-MB-361, 72 h; procedure, shortened: as §1
HeLa [12] = assay: Cell cycle arrest in human HeLa cells assessed as accumulation at subG1 phase at IC50 after 24 hrs by propidium iodide staining-based FACS flow cytometric analysis (reference value: 9.10%); type: functional
HeLa [13] = assay: Induction of apoptosis in human HeLa cells at IC90 after 24 hrs by propidium iodide staining-based FACS flow cytometric analysis in presence of caspase-9 inhibitor Z-LEHD-FMK; type: functional, cell-based
HeLa [14] = assay: Cell cycle arrest in human HeLa cells assessed as accumulation at G1 phase at 2 times IC50 after 24 hrs by propidium iodide staining-based FACS flow cytometric analysis (reference value: 51.97%); type: functional
DNA [15] = assay: Binding affinity to calf thymus DNA after 1.5 hrs by spectroscopic titration; type: nucleic-acid assay; settings: Bos taurus
Procedure, shortened: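 Absorbance titration in 40 mM bicarbonate buffer pH 8.4. Compound held fixed at 40 μM, CT-DNA varied at (0.2–1.6) × 10⁻⁴ M. Mixtures incubated 1.5 h at 37 °C, then UV–Vis spectra recorded from 200 to 800 nm. K_B taken from a plot of [DNA]/(εA − εF) versus [DNA].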

Structure (SMILES) | IC50 (A549) [µM] | Activity (HeLa [1]) | Activity (HeLa [2]) | Activity (HeLa [3]) | Activity (HeLa [4]) | Activity (HeLa [5]) | Activity (DNA [6]) | IC50 (HeLa [7]) [µM] | IC50 (MRC5) [µM] | Activity (HeLa [8]) | Activity (HeLa [9]) | IC50 (MDA-MB-453) [µM] | IC50 [10] [µM] | Activity (HeLa [11]) | Activity (Escherichia coli) | IC50 (K562) [µM] | IC50 (MDA-MB-361) [µM] | Activity (HeLa [12]) | Activity (HeLa [13]) | Activity (HeLa [14]) | further results
CCOC(=O)/C(CC(=O)c1cccc2c1C(=O)c1ccccc1C2=O)=N\NC(=S)NCc1ccco1 | 22.6 | Active | Active | Active | Active | Active | Active | 19 | 38.6 | Active | Active | 19.4 | 35.8 | Active | inactive | 2.63 | 47.8 | Active | Active | Active | –
O=C1O[C@H]([C@@H](O)CO)C(O)=C1O [ASCORBIC ACID] | – | – | – | – | – | – | – | – | – | – | – | – | 15.9 | – | – | – | – | – | – | – | –
CCOC(=O)/C(CC(=O)c1cccc2c1C(=O)c1ccccc1C2=O)=N\NC(=S)NCc1cccnc1 | 23.4 | Active | Active | Active | Active | Active | Active | 18.1 | 13.6 | Active | Active | 17.7 | 46.9 | Active | inactive | 2.17 | 50.5 | Active | Active | Active | –
CCOC(=O)/C(CC(=O)c1cccc2c1C(=O)c1ccccc1C2=O)=N\Nc1ccccc1 | 40 | – | – | – | – | – | – | 40 | 40 | – | – | 40 | – | – | – | 40 | 40 | – | – | – | –
CCOC(=O)/C(=C/C(=O)c1cccc2c1C(=O)c1ccccc1C2=O)Nc1ccccc1 | 100 | – | – | – | – | – | – | 100 | 100 | – | – | 100 | – | – | – | 100 | 100 | – | – | – | –
CCCCNC(=S)N/N=C(/CC(=O)c1cccc2c1C(=O)c1ccccc1C2=O)C(=O)OCC | 19.6 | Active | Active | Active | Active | Active | Active | 10.9 | 21.1 | Active | Active | 11.5 | 25.8 | Active | inactive | 3.8 | 30.8 | Active | Active | Active | –
Cc1cc(C(C)(C)C)c(O)c(C(C)(C)C)c1 [BUTYLATED HYDROXYTOLUENE] | – | – | – | – | – | – | – | – | – | – | – | – | 33.9 | – | – | – | – | – | – | – | –
CC[n+]1c(-c2ccccc2)c2cc(N)ccc2c2ccc(N)cc21 | – | – | – | – | – | – | – | – | – | – | – | – | – | – | – | – | – | – | – | – | Kb (DNA [15]): 7 ×10⁷ /M
CCOC(=O)/C(CC(=O)c1cccc2c1C(=O)c1ccccc1C2=O)=N\NC(=S)NC1CCCCC1 | 13.9 | Active | Active | Active | Active | Active | Active | 9.15 | 13.6 | Active | Active | 4.64 | 16.4 | Active | inactive | 2.35 | 32.6 | Active | Active | Active | –
